# Fibroblast inh = blocks proliferation of human lung fibroblasts. viability, % at 10 µM. LL 47 human lung fibroblast viability, ATP luminescence; stronger effect = lower value. 85,000 compounds, 1.1% hits. AID 719;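 active = viability at or below 50% in the single dose screen; inactive = viability above 50%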;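 also: compound exposure lasted 72 h before the ATP readout; 100% = median luminescence of untreated cell-only wells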
#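 Times – overnight cell rest, 72 h compound treatment at 37 °C · Test system – human lung fibroblast line LL 47, low passage · Amount – 1,150 cells in each well · Controls – cell-only wells, no compound · Doses – 0.1% DMSO in all compound wells · Measured by – CellTiter-Glo luminescence · Buffer or medium – IMEM plus 15% FBS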
# HUVEC prolif 384 = blocks proliferation of human endothelial cells; HUVEC proliferation, CellTiter-Glo luminescence, 72 h; stronger effect = lower value; viability, % at 10 µM (by protocol); 86,000 compounds, 1.1% hits; AID 648;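 active = viability at or below 30%; inactive = viability above 30%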;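 also: 100% = median luminescence of DMSO-only cell control wells on each plate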
# PTEN del growth = PTEN-deleted cell growth suppression; AID 827; 140,000 compounds, 1.2% hits; viability, % at 10 µM; HCT116 PTEN-null viability, CellTiter-Glo, 60 h; stronger effect = lower value;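 active = viability at or below a set limit, 4 SD under the median of all tested compounds, cut at about 3.7% in these data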;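 also: PTEN knockout HCT116 line with beta catenin targeted HCT116 as companion control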
# H69AR growth 86K = blocks growth of human H69AR lung tumor cells | AID 598 | H69AR lung tumor viability, ATP luminescence, 72 h; stronger effect = lower value | 85,000 compounds, 6% hits | viability, % at 10 µM;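 active = viability at or below 40%; inactive = viability above 40%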;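 also: multidrug resistant small cell line overexpressing MRP-1 efflux transporter; 100% = mean luminescence of untreated control wells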
# PTK2B oligo ant = blocks oligomerization of human Pyk2 in cells | Q14289 | Q293 cells, Pyk2 FERM NanoBiT luminescence; stronger effect = lower value | z-score (the deposit names both 25 µM and 10 µM) | 99,000 compounds, 0.83% hits | AID 1347419;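 active = Z-score of -3 or lower, scaled per plate to the spread of control and sample wells; inactive = z-score above -3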;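 also: negative z-score means lost luminescence so less FERM oligomerization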
# Target sequence (Q14289 whole entry, looked up): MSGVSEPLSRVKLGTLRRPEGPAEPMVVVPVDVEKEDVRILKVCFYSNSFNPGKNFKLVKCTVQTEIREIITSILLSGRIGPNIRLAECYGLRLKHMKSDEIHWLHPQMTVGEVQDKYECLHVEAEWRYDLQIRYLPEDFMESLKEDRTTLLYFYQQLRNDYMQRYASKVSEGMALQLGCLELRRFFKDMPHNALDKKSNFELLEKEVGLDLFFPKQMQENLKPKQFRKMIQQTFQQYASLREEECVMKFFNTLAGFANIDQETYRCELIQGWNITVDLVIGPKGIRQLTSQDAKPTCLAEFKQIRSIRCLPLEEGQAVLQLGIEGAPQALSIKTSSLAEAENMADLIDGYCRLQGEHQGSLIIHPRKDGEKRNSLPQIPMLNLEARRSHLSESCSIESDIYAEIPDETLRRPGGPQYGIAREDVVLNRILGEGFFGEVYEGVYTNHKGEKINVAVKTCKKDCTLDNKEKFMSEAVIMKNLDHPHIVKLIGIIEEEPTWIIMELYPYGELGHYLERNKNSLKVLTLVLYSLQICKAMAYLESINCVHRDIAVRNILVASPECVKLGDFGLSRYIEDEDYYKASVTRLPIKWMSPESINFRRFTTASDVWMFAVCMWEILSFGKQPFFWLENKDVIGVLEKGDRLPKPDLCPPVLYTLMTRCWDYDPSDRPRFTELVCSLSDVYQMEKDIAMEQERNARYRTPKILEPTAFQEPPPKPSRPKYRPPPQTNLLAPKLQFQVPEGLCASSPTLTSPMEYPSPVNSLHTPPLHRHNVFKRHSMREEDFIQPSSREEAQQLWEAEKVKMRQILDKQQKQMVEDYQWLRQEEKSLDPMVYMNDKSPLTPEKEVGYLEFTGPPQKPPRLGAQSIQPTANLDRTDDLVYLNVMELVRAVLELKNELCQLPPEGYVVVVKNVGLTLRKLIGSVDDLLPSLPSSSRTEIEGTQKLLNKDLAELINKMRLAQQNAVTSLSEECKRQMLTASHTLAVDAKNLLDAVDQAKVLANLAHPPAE
# bCat KO growth = beta-catenin-lacking colon tumor cell growth suppression; HCT116 beta-catenin knockout viability, CellTiter-Glo, 60 h; stronger effect = lower value; viability, % at 10 µM; 140,000 compounds, 1.5% hits;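 active = viability at or under a set limit, the compound median less 4 SD, cut at about 6% in these data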;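 also: 0% = Hyamine 1622 control at 20 µM and 100% = untreated cell control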
# * hit, by the source's call; nt = no result given. The entries come from a sample that favours hits as a whole.
SMILES,Fibroblast inh,HUVEC prolif 384,PTEN del growth,H69AR growth 86K,PTK2B oligo ant,bCat KO growth
COC(=O)CCSc1cc(NCCOC(C)=O)c([N+](=O)[O-])c2nonc12,nt,nt,96.5,nt,nt,96.5
CC(C)=CCSc1nnc([C@@H](NC(=O)OC(C)(C)C)C(C)C)o1,95.0,104.4,69.3,84.0,0.25,60.5
CC1=Nn2c(nc(-c3ccccc3)c2-c2ccccc2)NC(=O)C1Br (stereo not given),111.4,90.2,85.0,96.2,-0.4,94.8
CCOC(=O)N1CCC(NC(=O)C2CCC(CNS(=O)(=O)c3ccc(OC)cc3)CC2)CC1 (stereo not given),nt,73.3,95.1,6.0*,0.85,92.2
Cc1ccc(NC(=O)CSc2nnc(-c3ccco3)c(-c3ccco3)n2)cc1,65.0,44.2,23.5,26.0*,0.56,17.6
Cc1cccc(Oc2nc(CN3CCOCC3)nc3sc4c(c23)CCCC4)c1,nt,nt,62.6,nt,nt,68.2
CCOC(=O)C1=C(Nc2ccccc2)CC(C)(O)C(C(=O)OCC)C1c1ccc(Cl)cc1 (stereo not given),nt,nt,55.8,nt,nt,66.1
O=c1[nH]c(N/N=C/c2ccccc2Br)nnc1-c1ccccc1,nt,nt,96.3,nt,nt,84.0
CCOC(=O)c1c(NC(=O)CSc2nnnn2-c2ccc3c(c2)OCO3)sc(C)c1C,91.9,83.9,89.1,60.5,0.44,91.6
CCOC(=O)c1ccccc1NC(=O)COC,89.1,89.9,98.0,92.1,0.17,91.8
Cc1ccc(OC(=O)c2cc(=O)c3ccccc3o2)cc1,nt,nt,102.1,nt,nt,102.8
CCCn1c(=O)c2ccccc2n2c(Sc3nnnn3-c3ccccc3)nnc12,97.4,93.8,47.9,33.2*,-1.31,53.5
Cc1ccc2nc(N(CCN(C)C)C(=O)/C=C/c3cccs3)sc2c1,nt,nt,79.5,nt,nt,78.3
Cc1ccc(O)c(-c2cc(C(=O)Nc3ccc(S(=O)(=O)Nc4nc(C)cc(C)n4)cc3)[nH]n2)c1,nt,nt,67.3,nt,nt,80.5
Cc1cc2n(c(=O)c1C#N)CCCN2c1ccccc1,93.5,96.6,105.7,40.7,-0.07,104.9
CCOc1cc(/C=N/NC(=O)CSc2nnc(C)s2)ccc1OCc1ccccc1Cl,nt,nt,44.1,nt,nt,54.9
COC(=O)c1ccc(CN(c2ccc(C)cc2)S(=O)(=O)c2ccc3c(c2)OCCO3)o1,100.8,94.5,66.8,88.2,-3.33*,60.0
COc1ccc(OC)c(-n2nnnc2SCC(=O)Nc2ccc(C(=O)N3CCCCC3)cc2)c1,92.9,97.8,79.7,86.1,-1.29,80.1
Cc1ccccc1CS(=O)(=O)c1nnc([C@H](CC(C)C)NC(=O)OC(C)(C)C)o1,3.9*,73.2,88.4,76.1,-1.1,94.3
Cc1ccc(C2C(C#N)=C(N)Oc3c2sc2ccccc32)o1 (stereo not given),57.7,41.2,72.4,12.7*,nt,68.7
CCN1CCN(c2ncc(C(=O)Nc3c(F)cc(F)cc3Br)c3ccccc23)CC1,82.7,58.6,19.9,21.4*,-1.04,15.5
COc1ccc(NC(=O)/C(Cl)=C(/Cl)S(=O)Cc2ccccc2)cn1 (stereo not given),1.2*,2.2*,1.5*,1.7*,-0.07,1.5*
COc1ccc(S(=O)(=O)N(Cc2ccccc2)Cc2nc3ccccc3c(=O)[nH]2)cc1,97.8,91.8,86.7,82.8,-2.55,90.0
CSc1ccc(C2C(C#N)=C(N)Oc3c2ccc(=O)c2c(C)oc(C)c32)cc1 (stereo not given),95.0,63.9,80.1,10.4*,-0.77,75.9
CN(C)N1C(N)=C(C#N)C(c2cccnc2)C2=C1CCCC2=O (stereo not given),nt,nt,91.5,nt,nt,90.4
SMILES,Fibroblast inh,HUVEC prolif 384,PTEN del growth,H69AR growth 86K,PTK2B oligo ant,bCat KO growth
O=C(Nc1cccc(-c2nnc(-c3ccccc3)o2)c1)c1ccc(Br)o1,112.7,42.3,78.3,44.3,-3.15*,82.4
CN1CCC(=NNC(=O)c2cn(-c3ccccc3)nc2-c2ccccc2)CC1,nt,nt,85.9,nt,nt,89.8
Cc1ccc(CN(Cc2ccco2)S(=O)(=O)c2ccc(S(=O)(=O)NCC3CCCO3)cc2)cc1 (stereo not given),nt,nt,86.6,nt,nt,85.1
CCN(CC)CCNC(=O)c1ccc(N2CCCCC2)c(NS(=O)(=O)c2ccc(C)cc2)c1,67.1,66.1,1.8*,76.8,-0.83,1.8*
CC(=O)N(C)c1ccc(OCC(O)Cn2c3ccc(Cl)cc3c3cc(Cl)ccc32)cc1 (stereo not given),nt,nt,1.8*,nt,-1.32,2.8*
Cc1ccc(N(CC(O)COCc2ccco2)S(=O)(=O)c2ccc(C)cc2)cc1 (stereo not given),98.8,84.4,78.5,86.7,-0.24,73.9
Cc1cc(/C=C2\SC(=Nc3ccc(F)cc3)NC2=O)c(C)n1-c1ccc(S(N)(=O)=O)cc1,nt,nt,2.8*,nt,0.17,9.7
C=C1C(=O)C=C2CN(C(=O)c3ccccc3)[C@@](Cc3ccc(F)cc3)(C(=O)OC)[C@@H]12,nt,nt,1.0*,nt,nt,0.9*
O=C1c2ccccc2C2=Nc3ccccc3SC(c3ccc(Cl)cc3)C12 (stereo not given),nt,nt,3.3*,nt,nt,3.7*
CCOC(=O)CN1C(=O)C(O)(CC(=O)c2ccco2)c2ccccc21 (stereo not given),100.5,107.5,71.7,25.7*,-0.15,78.7
COc1cc(NC(=S)NC(=O)c2ccccc2F)ccc1NC(=O)c1ccco1,nt,nt,94.8,nt,nt,82.6
CC(C)Cn1c(C(C)C)nc([N+](=O)[O-])c1Sc1ccc(Cl)cn1,55.3,77.6,62.9,18.8*,-0.86,76.5
CCOc1cc(C(=O)N2CCN(c3ccc(C(C)=O)cc3)CC2)cc(OCC)c1OCC,100.4,92.6,95.1,37.9*,0.58,85.8
Cn1c2ccccc2c(=O)c2c(=O)n(-c3ccccc3)c(C3CCCCC3)nc21,nt,nt,76.2,nt,nt,74.4
N#Cc1c(N)oc(-c2ccco2)c1-c1ccco1,100.4,92.7,11.5,83.0,0.47,5.9*
Cc1ccc(CS(=O)(=O)CCC(=O)NCCCN2CCCC2=O)cc1,100.2,93.8,106.2,96.5,-0.1,106.0
C=CCN1C(=O)/C(=C/c2ccc(N(C)C)cc2)S/C1=N\c1nnc(CC)s1,86.5,63.3,73.4,26.4*,nt,76.1
COc1cc(-c2nn3c(-c4ccccc4)nnc3s2)cc(OC)c1OC,101.8,80.2,7.8,40.1,-0.09,4.9*
COC(=O)/C(=C/c1ccco1)NC(=O)c1ccco1,nt,nt,104.5,nt,nt,93.3
COc1ccc(-c2oc(/N=C/N3CCOCC3)c(C#N)c2-c2ccc(OC)cc2)cc1,91.7,94.1,87.3,90.6,-3.57*,92.6
CCC(=O)Nc1nnc(SCC(=O)N2c3ccccc3CC2C)s1 (stereo not given),36.5*,76.1,78.1,92.5,0.84,82.8
CCc1ccccc1N(CC)C(=O)CCc1nc(-c2ccc(C)cc2)no1,97.1,88.2,77.9,96.0,-3.02*,73.5
O=C(/C=C\c1ccc(-c2ccccc2)o1)c1ccccc1,nt,nt,80.1,nt,nt,88.5
COC(=O)[C@@]1(Cc2ccc(OC)cc2)[C@@H]2C(=CC(=O)[C@H]2CC(=O)C(=O)N(C)C)CN1C(=O)c1ccccc1,nt,nt,2.5*,nt,nt,2.2*

# High-throughput results (PubChem BioAssay)
